Results reported in ChEMBL document CHEMBL1152839, “2-[2-Substituted-3-(3,4-dichlorobenzylamino)propylamino]-1H-quinolin-4-ones as Staphylococcus aureus methionyl-tRNA synthetase inhibitors” (Eur J Med Chem, 2009).
Values after ≈ are worked out from the molar mass of the structure shown.

Legend:
[1] = Inhibition of Staphylococcus aureus methionyl-tRNA synthetase assessed as decrease in [35S]methionyl-tRNA generation
Staphylococcus aureus [2] = assay: Antibacterial activity against Staphylococcus aureus ATCC 25923 after 16 hrs at 36 degC by microdilution method; format: functional; details: ATCC 25923, 16 h
Method in brief: (§1)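 Broth microdilution in Mueller-Hinton broth, following NCCLS/CLSI. Stock solutions were serially diluted 2-fold to the final test concentrations. The MIC was the lowest concentration that prevented visible growth after incubation at 36 °C. Mupirocin and amoxicillin were reference antibiotics run by the same method.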

Staphylococcus aureus [3] = assay: Antibacterial activity against Staphylococcus aureus ATCC 6538P after 16 hrs at 36 degC by microdilution method; format: functional; method in brief: as §1
Staphylococcus aureus [4] = assay: Antibacterial activity against Staphylococcus aureus ATCC 10537 after 16 hrs at 36 degC by microdilution method; format: functional; details: ATCC 10537, 16 h; method in brief: as §1
Staphylococcus aureus [5] = assay: Antibacterial activity against Staphylococcus aureus GIORGIO after 16 hrs at 36 degC by microdilution method; format: functional; method in brief: as §1
Staphylococcus aureus [6] = assay: Antibacterial activity against Staphylococcus aureus Smith after 16 hrs at 36 degC by microdilution method; format: functional; method in brief: as §1
Staphylococcus aureus [7] = assay: Antibacterial activity against Staphylococcus aureus SP-N2 after 16 hrs at 36 degC by microdilution method; format: functional
Method in brief: (§2)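 Broth microdilution per CLSI in Mueller-Hinton broth for staphylococci. Stock solutions were diluted in a 2-fold serial series to final test concentrations. The MIC was read as the lowest concentration that prevented visible bacterial growth after incubation at 36 °C. Mupirocin and amoxicillin were run by the same method as references.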

[8] = tested on: Staphylococcus epidermidis; assay: Antibacterial activity against Staphylococcus epidermidis ATCC 12228 after 16 hrs at 36 degC by microdilution method; format: functional; details: ATCC 12228, 16 h; method in brief: as §1
Staphylococcus aureus [9] = assay: Antibacterial activity against methicillin-resistant Staphylococcus aureus KS2007-6 after 16 hrs at 36 degC by microdilution method; format: functional; method in brief: as §2
Enterococcus faecium = assay: Antibacterial activity against Enterococcus faecium ATCC 10541 after 16 hrs at 36 degC by microdilution method; format: functional; details: ATCC 10541, 16 h
Method in brief: (§3)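 Broth microdilution in Brain Heart Infusion broth, following NCCLS/CLSI. Test compounds were serially diluted 2-fold from stock. The MIC was the lowest concentration with no visible bacterial growth after incubation at 36 °C. Mupirocin and amoxicillin were tested the same way as references.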

Enterococcus faecalis [10] = assay: Antibacterial activity against Enterococcus faecalis ATCC 19433 after 16 hrs at 36 degC by microdilution method; format: functional; details: ATCC 19433, 16 h; method in brief: as §3
Enterococcus faecalis [11] = assay: Antibacterial activity against Enterococcus faecalis ATCC 29212 after 16 hrs at 36 degC by microdilution method; format: functional; details: ATCC 29212, 16 h; method in brief: as §3

With `CC(C)(C)OC(=O)NC(CNCc1ccc(Cl)c(Cl)c1)CNc1cc(=O)c2ccccc2[nH]1` (stereo not drawn) the IC50 [1] was 103 nM, the MIC (Staphylococcus aureus [2]) was 32 µg/mL (≈ 65.1 µM) and the MIC (Staphylococcus aureus [3]) was 32 µg/mL (≈ 65.1 µM). It also gave an MIC (Staphylococcus aureus [4]) of 32 µg/mL (≈ 65.1 µM), an MIC (Staphylococcus aureus [5]) of 32 µg/mL (≈ 65.1 µM) and an MIC (Staphylococcus aureus [6]) of 32 µg/mL (≈ 65.1 µM). For the same molecule, the MIC (Staphylococcus aureus [7]) was 32 µg/mL (≈ 65.1 µM), the MIC [8] was 32 µg/mL (≈ 65.1 µM) and the MIC (Staphylococcus aureus [9]) was 32 µg/mL (≈ 65.1 µM). For the same molecule, the MIC (Enterococcus faecium) was 8 µg/mL (≈ 16.3 µM), the MIC (Enterococcus faecalis [10]) was 32 µg/mL (≈ 65.1 µM) and the MIC (Enterococcus faecalis [11]) was 32 µg/mL (≈ 65.1 µM).
`C=CCOC(CNCc1ccc(Cl)c(Cl)c1)CNc1cc(=O)c2ccccc2[nH]1` (stereo not drawn) showed an IC50 [1] of 29.4 nM, an MIC (Staphylococcus aureus [2]) of 8 µg/mL (≈ 18.5 µM) and an MIC (Staphylococcus aureus [3]) of 8 µg/mL (≈ 18.5 µM). For the same molecule, the MIC (Staphylococcus aureus [4]) was 16 µg/mL (≈ 37 µM), the MIC (Staphylococcus aureus [5]) was 16 µg/mL (≈ 37 µM) and the MIC (Staphylococcus aureus [6]) was 8 µg/mL (≈ 18.5 µM). It also gave an MIC (Staphylococcus aureus [7]) of 8 µg/mL (≈ 18.5 µM), an MIC [8] of 4 µg/mL (≈ 9.25 µM) and an MIC (Staphylococcus aureus [9]) of 4 µg/mL (≈ 9.25 µM). The MIC (Enterococcus faecium) was 1 µg/mL (≈ 2.31 µM), the MIC (Enterococcus faecalis [10]) was 2 µg/mL (≈ 4.63 µM) and the MIC (Enterococcus faecalis [11]) was 2 µg/mL (≈ 4.63 µM).
With `CC1(C)S[C@@H]2[C@H](NC(=O)[C@H](N)c3ccc(O)cc3)C(=O)N2[C@H]1C(=O)O` [AMOXICILLIN] the MIC (Staphylococcus aureus [2]) was 0.25 µg/mL (≈ 0.684 µM), the MIC (Staphylococcus aureus [3]) was 0.125 µg/mL (≈ 0.342 µM) and the MIC (Staphylococcus aureus [4]) was 0.125 µg/mL (≈ 0.342 µM). For the same molecule, the MIC (Staphylococcus aureus [5]) was 0.125 µg/mL (≈ 0.342 µM), the MIC (Staphylococcus aureus [6]) was 0.125 µg/mL (≈ 0.342 µM) and the MIC (Staphylococcus aureus [7]) was 0.25 µg/mL (≈ 0.684 µM). The MIC [8] was 0.125 µg/mL (≈ 0.342 µM), the MIC (Staphylococcus aureus [9]) was 0.25 µg/mL (≈ 0.684 µM) and the MIC (Enterococcus faecium) was 8 µg/mL (≈ 21.9 µM). The MIC (Enterococcus faecalis [10]) was 64 µg/mL (≈ 175 µM) and the MIC (Enterococcus faecalis [11]) was 64 µg/mL (≈ 175 µM).
With `COCC(CNCc1ccc(Cl)c(Cl)c1)CNc1cc(=O)c2ccccc2[nH]1` (stereo not drawn) the IC50 [1] was 15 nM, the MIC (Staphylococcus aureus [2]) was 16 µg/mL (≈ 38.1 µM) and the MIC (Staphylococcus aureus [3]) was 4 µg/mL (≈ 9.52 µM). It also gave an MIC (Staphylococcus aureus [4]) of 8 µg/mL (≈ 19 µM), an MIC (Staphylococcus aureus [5]) of 16 µg/mL (≈ 38.1 µM) and an MIC (Staphylococcus aureus [6]) of 8 µg/mL (≈ 19 µM). For the same molecule, the MIC (Staphylococcus aureus [7]) was 8 µg/mL (≈ 19 µM), the MIC [8] was 4 µg/mL (≈ 9.52 µM) and the MIC (Staphylococcus aureus [9]) was 4 µg/mL (≈ 9.52 µM). The MIC (Enterococcus faecium) was 0.125 µg/mL (≈ 0.297 µM), the MIC (Enterococcus faecalis [10]) was 0.5 µg/mL (≈ 1.19 µM) and the MIC (Enterococcus faecalis [11]) was 0.5 µg/mL (≈ 1.19 µM).
Molecule `CC(C)OC(CNCc1ccc(Cl)c(Cl)c1)CNc1cc(=O)c2ccccc2[nH]1` (stereo not drawn) has an IC50 [1] of 91 nM, an MIC (Staphylococcus aureus [2]) of 16 µg/mL (≈ 36.8 µM) and an MIC (Staphylococcus aureus [3]) of 16 µg/mL (≈ 36.8 µM). For the same molecule, the MIC (Staphylococcus aureus [4]) was 16 µg/mL (≈ 36.8 µM), the MIC (Staphylococcus aureus [5]) was 32 µg/mL (≈ 73.7 µM) and the MIC (Staphylococcus aureus [6]) was 16 µg/mL (≈ 36.8 µM). It also gave an MIC (Staphylococcus aureus [7]) of 16 µg/mL (≈ 36.8 µM), an MIC [8] of 16 µg/mL (≈ 36.8 µM) and an MIC (Staphylococcus aureus [9]) of 8 µg/mL (≈ 18.4 µM). The MIC (Enterococcus faecium) was 2 µg/mL (≈ 4.6 µM), the MIC (Enterococcus faecalis [10]) was 4 µg/mL (≈ 9.21 µM) and the MIC (Enterococcus faecalis [11]) was 4 µg/mL (≈ 9.21 µM).
With `CN(C)C(CNCc1ccc(Cl)c(Cl)c1)CNc1cc(=O)c2ccccc2[nH]1` (stereo not drawn) the IC50 [1] was 39.6 nM, the MIC (Staphylococcus aureus [2]) was greater than 64 µg/mL and the MIC (Staphylococcus aureus [3]) was greater than 64 µg/mL. It also gave an MIC (Staphylococcus aureus [4]) of 64 µg/mL (≈ 153 µM), an MIC (Staphylococcus aureus [5]) greater than 64 µg/mL and an MIC (Staphylococcus aureus [6]) of 64 µg/mL (≈ 153 µM). For the same molecule, the MIC (Staphylococcus aureus [7]) was 64 µg/mL (≈ 153 µM), the MIC [8] was 32 µg/mL (≈ 76.3 µM) and the MIC (Staphylococcus aureus [9]) was 64 µg/mL (≈ 153 µM). It also gave an MIC (Enterococcus faecium) of 8 µg/mL (≈ 19.1 µM), an MIC (Enterococcus faecalis [10]) of 16 µg/mL (≈ 38.2 µM) and an MIC (Enterococcus faecalis [11]) of 16 µg/mL (≈ 38.2 µM).
In the case of `O=c1cc(NCC(CO)CNCc2ccc(Cl)c(Cl)c2)[nH]c2ccccc12` (stereo not drawn), the IC50 [1] is reported as 11.9 nM, the MIC (Staphylococcus aureus [2]) is reported as 64 µg/mL (≈ 158 µM) and the MIC (Staphylococcus aureus [3]) is reported as 16 µg/mL (≈ 39.4 µM). It also gave an MIC (Staphylococcus aureus [4]) of 32 µg/mL (≈ 78.8 µM), an MIC (Staphylococcus aureus [5]) of 64 µg/mL (≈ 158 µM) and an MIC (Staphylococcus aureus [6]) of 32 µg/mL (≈ 78.8 µM). It also gave an MIC (Staphylococcus aureus [7]) of 16 µg/mL (≈ 39.4 µM), an MIC [8] of 16 µg/mL (≈ 39.4 µM) and an MIC (Staphylococcus aureus [9]) of 16 µg/mL (≈ 39.4 µM). The MIC (Enterococcus faecium) was 2 µg/mL (≈ 4.92 µM), the MIC (Enterococcus faecalis [10]) was 8 µg/mL (≈ 19.7 µM) and the MIC (Enterococcus faecalis [11]) was 8 µg/mL (≈ 19.7 µM).
